Assay outcomes from PubChem BioAssay.
Only some compounds are listed: those with a hit (about 2.2% of all), similar ones and a draw of the others.
CFTR F508del cor = correctors of CFTR F508del function in bronchial epithelial cells; CFBE cells, YFP halide quenching; stimulated with forskolin plus potentiator P3; % fluorescence drop versus neutral controls; activity (quench increase), % at 7.58 µM; hit rate 0.36% among 350,000;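 active = mean added fluorescence quench of at least 8% versus neutral control, with both replicates also reaching 8%; inconclusive = only one of the mean or replicate conditions met; inactive = mean below 8% and not both replicates reaching 8%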;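 note: cells transiently co-express mutant CFTR-F508del with the halide-sensitive YFP; corrector assay measuring rescue of mutant channel to the surface after 24 h compound exposure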
FGF22 binding = FGF22 (human) thermal shift binding; Q9HCT0; recombinant FGF22 thermal shift, SYPRO orange fluorescence; percent of sucrose octasulfate shift, DMSO zero; activity (Tm shift, normalised), % at 9.99 µM; hit rate 1.5% among 340,000;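 active = mean Tm shift, scaled 0 neutral to 100 positive control, at about 1.3% or above, every replicate too, limit read from the data; inconclusive = no clear call, values can overlap the other calls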
Target sequence (Q9HCT0 whole entry, looked up): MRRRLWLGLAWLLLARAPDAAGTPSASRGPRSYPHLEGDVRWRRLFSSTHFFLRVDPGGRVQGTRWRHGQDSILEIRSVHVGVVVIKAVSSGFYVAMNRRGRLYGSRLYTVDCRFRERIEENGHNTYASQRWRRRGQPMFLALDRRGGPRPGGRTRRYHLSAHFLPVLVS
dFosB act-1 = enhances mouse delta FosB homodimer DNA binding; AID 493131; activation, % at 25 µM; purified delta FosB, TAMRA-CDK5 oligo fluorescence polarization; percent of positive-control signal above neutral wells; P13346; hit rate 0.99% among 340,000;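 active = mean activation above about 17%, with every replicate also reaching it, limit read from the data, passing the limit was not always enough; inconclusive = only one of the two conditions met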
Target sequence (P13346 whole entry, looked up): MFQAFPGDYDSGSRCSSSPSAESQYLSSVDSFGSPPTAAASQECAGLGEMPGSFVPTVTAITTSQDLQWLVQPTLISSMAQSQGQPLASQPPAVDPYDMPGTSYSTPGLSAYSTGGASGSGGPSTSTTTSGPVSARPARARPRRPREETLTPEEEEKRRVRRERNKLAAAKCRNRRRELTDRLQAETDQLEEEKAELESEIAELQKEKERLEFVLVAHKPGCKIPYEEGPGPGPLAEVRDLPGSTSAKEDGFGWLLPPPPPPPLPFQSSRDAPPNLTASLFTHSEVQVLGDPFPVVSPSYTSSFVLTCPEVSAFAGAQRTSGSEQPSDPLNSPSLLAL
S100A4 inh HTS = S100A4-myosin IIA interaction inhibition | P26447 | S100A4/TAMRA-MyoIIA peptide fluorescence polarization | inhibition, % at 10.7 µM | hit rate 0.14% among 360,000 | AID 652163;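 active = mean inhibition of at least 70% across replicates, with every replicate also reaching that level; inconclusive = mean inhibition reaches 70% but some replicates fall short; inactive = mean inhibition below 70%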
Target sequence (P26447 whole entry, looked up): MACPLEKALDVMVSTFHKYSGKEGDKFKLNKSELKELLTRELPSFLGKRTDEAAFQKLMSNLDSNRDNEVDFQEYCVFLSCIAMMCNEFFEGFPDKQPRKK
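Material: S100A4 monomer (human). Medium: Calcium-containing HEPES buffer, pH 7.2. Probe or stimulus: labelled myosin peptide probe, 5 nM. Compound dosing: one concentration per compound. Timing: polarization read 5 min after assay mix addition, stable 5–60 min. Benchmarks: DMSO as neutral control, TFP as positive control.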
dFosB act-2 = delta FosB (mouse) homodimer activation. shares compounds with dFosB act-1. purified delta FosB, TAMRA-CDK5 oligo fluorescence polarization; normalised: neutral wells 0, positive control 100. activation, % at 24.9 µM. 2,400 tested, under 10 active. AID 588690;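 active = highest replicate activation at or above 34% and every replicate reaching that threshold; inconclusive = meets only one of the two criteria; inactive = meets neither criterion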;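 note: higher polarization means more probe DNA bound by delta FosB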
An asterisk follows results filed as active; ? = inconclusive; / = not tested or not shown.

SMILES	CFTR F508del cor	FGF22 binding	dFosB act-1	S100A4 inh HTS	dFosB act-2
Cc1cc(NC(=O)CSc2nnc(Nc3ccccc3C)s2)no1	2.8	0.3	61.7*	1.4	0.3
O=C(NN=Cc1ccc2c(c1)OCO2)NN=Cc1ccc2c(c1)OCO2	-0.8	0.0	5.8	-0.3	/
CC(=O)Nc1ccc(NC(=O)Cc2sc(-c3cccnc3)nc2-c2ccc(C)cc2)cc1	3.7	0.6	29.8*	-13.2	0.7
C[C@@H]1CN([C@@H](C)CO)C(=O)c2cc(NC(=O)Nc3ccccc3)ccc2O[C@H]1CN(C)Cc1ccc(-c2ccccc2)cc1	-0.8	0.0	/	11.3	/
O=C(Nc1cccc(NC(=O)c2ccco2)c1)c1ccc([N+](=O)[O-])cc1	2.2	-0.3	20.4*	-5.6	3.7
O=[N+]([O-])c1ccc(Cl)c(S(=O)(=O)Nc2ccc3cn[nH]c3c2)c1	1.6	-0.2	0.2	-3.2	/
CCOc1ccc2nc(NC(=O)c3ccc(OC)c(S(=O)(=O)N4CCOCC4)c3)sc2c1	/	/	26.5*	/	5.3
Cc1noc(C)c1NC(=O)N(C)C[C@@H]1Oc2ccc(NS(=O)(=O)c3cn(C)cn3)cc2C(=O)N([C@H](C)CO)C[C@@H]1C	0.6	0.0	/	-23.2	/
Cc1ccc(NC(=O)Cn2c(=O)n(CCCC(=O)NCc3ccco3)c(=O)c3ccccc32)cc1	/	/	32.3*	/	-2.7
Cc1ccc(-c2cc(C(=O)N/N=C/c3ccc(Cl)cc3)n[nH]2)o1	-3.4	-0.2	27.3*	1.6	0.7
COc1cc2c(cc1N)-c1ccc(N)cc1C2=O	-1.0	-1.3	/	-1.0	/
CS(=O)(=O)c1ccc2nc(NC(=O)C3=NN(c4ccccc4)C(=O)CC3)sc2c1	-0.1	0.0	-10.0	-5.2	/
CCCc1cc2c(=O)c(-c3cscn3)c(C(=O)OCC)oc2cc1O	-1.3	43.4*	-2.6	2.1	/
CCN1Cc2c(/C=C/c3ccccc3)nc3ccc(OC)cc3c2N(c2cccc(Cl)c2)C1	0.7	0.3	21.1*	-6.5	3.6
NNc1nc(Nc2ccc([N+](=O)[O-])cc2)nc(N2CCCCCC2)n1	2.2	-0.1	67.2*	2.7	5.3
O=C(N/N=C/c1ccc2c(c1)OCO2)c1cccc(NC(=O)c2ccccc2Cl)c1	6.4	0.3	21.3*	-39.5	3.6
Cc1cc(Nc2cccc(Cl)c2)nc(NCc2ccccc2)n1	-15.8	0.4	40.9*	-9.9	-1.4
C[C@@H]1CN([C@H](C)CO)C(=O)c2cccc(NC(=O)c3ccncc3)c2O[C@@H]1CN(C)C(=O)Nc1ccc(C(F)(F)F)cc1	2.2	/	/	-7.4	/
COCC(=O)Nc1ccc2c(c1)OC[C@@H](C)N(Cc1ccccc1)C[C@H](C)[C@@H](OC)CN(C)C2=O	-0.6	-0.3	/	14.1	/
Cc1ccc(C(=O)NCC(=O)NCC(=O)OCC(=O)c2ccc(F)cc2)cc1	/	/	0.4	/	/
C[C@H]1CN([C@@H](C)CO)C(=O)c2cccc(NC(=O)Nc3ccc(C(F)(F)F)cc3)c2O[C@@H]1CN(C)Cc1ccncc1	-0.7	-0.3	/	-11.0	/
C[C@@H]1CCCCO[C@@H](CN(C)Cc2ccc3c(c2)OCO3)[C@@H](C)CN([C@@H](C)CO)C(=O)c2cc(NC(=O)NC3CCCCC3)ccc2O1	-0.4	-0.3	/	6.8	/
Cc1noc(C)c1NC(=O)Nc1ccc2c(c1)C(=O)N(C)[C@H]1CC[C@@H](CC(=O)N(C)C)O[C@@H]1CO2	-0.6	-0.1	/	13.5	/
CCCNC(=O)N1CC2(C1)[C@H](c1ccccc1)[C@H](CO)N2C(=O)C1CCCC1	2.2	/	/	-0.5	/
COc1ccc(/C=N/NC(=O)c2[nH]nc3c2CCc2ccccc2-3)cc1OC	/	0.2	88.1*	-5.9	3.0
SMILES	CFTR F508del cor	FGF22 binding	dFosB act-1	S100A4 inh HTS	dFosB act-2
COc1cc(/C=N/NC(=O)c2cccnc2)ccc1OCC(=O)Nc1c(C)cc(C)cc1C	/	/	25.6*	/	5.7
CS(=O)(=O)c1ccc2nc(NC(=O)c3cc(-c4ccccc4)nn3-c3ccccc3)sc2c1	-0.4	43.3*	29.2*	1.1	7.2
CCOc1ccc(-n2c(=S)sc3c(=O)[nH]c(SCC(=O)NC4CCCCC4)nc32)cc1	4.8	42.7	/	-0.2	/
C[C@@H](NC(=O)C[C@H]1C[C@H]2c3cc(NC(=O)NC4CCCC4)ccc3O[C@H]2[C@H](CO)O1)c1ccccc1	0.6	0.2	/	0.7	/
CC(=O)c1cccc(NC(=O)Cn2cnc(S(=O)(=O)N3CCC(C)CC3)c2)c1	/	/	50.3*	/	-0.2
Cc1ccc(C)c(NC(=O)CC2Sc3ccccc3NC2=O)c1 (configuration not stated)	1.5	0.2	0.5	-3.4	/
O=C(Nc1nnc(Cc2ccc(F)cc2)s1)Nc1ccccc1F	3.2	0.0	27.1*	-19.6	7.0
C[C@H](CO)N1C[C@H](C)[C@@H](CN(C)C(=O)C2CCCCC2)Oc2cc(Br)ccc2S1(=O)=O	3.0	/	/	/	/
CN1C(=O)c2cc(NC(=O)c3cccs3)ccc2OC[C@@H]2O[C@@H](CC(=O)NCC(F)(F)F)CC[C@H]21	-0.2	/	/	8.0	/
CC1CCN(S(=O)(=O)c2cn(CC(=O)Nc3cccc(C#N)c3)cn2)CC1	-2.0	-0.2	-1.1	3.3	/
Cc1cccc(NC(=O)CSc2nc3ccccc3c3nc(CCc4c(C)n[nH]c4C)nn23)c1	/	/	44.1*	/	-9.1
CO[C@H]1CN(C)C(=O)c2ccc(NC(C)=O)cc2OC[C@H](C)N(C(=O)C2CCC2)C[C@@H]1C	1.4	/	/	-0.4	/
COc1ccccc1C1CCN(Cc2ccc3ccccc3c2)CC1	4.8	-0.2	21.0*	-9.8	2.0
O=[N+]([O-])c1ccc(O)c(/C=N/NC(=S)Nc2ccc(Cl)cc2Cl)c1	-0.6	0.2	5.5	-1.2	/
COc1ccc(/C=C/C(=O)Nc2ccc(-n3nncc3-c3ccc(OC)c(OC)c3)cc2)cc1OC	/	0.1	45.8*	4.0	-1.6
O=C(OCc1ccc2c(c1)OCO2)c1ccc(S(=O)(=O)N2CCCCC2)cc1	/	/	35.1*	/	-5.2
CCOCc1nnc(NC(=O)c2cc(OC)c(OC)c(OC)c2)s1	-0.6	0.0	-13.8	15.4	/
O=C(CCCCC(=O)NN=Cc1ccc(Cl)cc1)NN=Cc1ccc(Cl)cc1	-2.8	0.3	25.4*	-5.3	1.4
COc1ccc(-c2cnc3c(c2)C(=O)N([C@@H](C)CO)C[C@@H](C)[C@H](CN(C)Cc2ccccc2)O3)cc1	0.6	0.0	/	-9.7	/
O=C(N/N=C/c1cccnc1)c1ccc(NC(=O)c2ccc(Cl)cc2)cc1	1.2	-0.1	42.5*	-1.4	-10.2
O=C(COC(=O)c1n[nH]c(=O)c2ccccc12)NC1CCCCC1	1.9	0.1	50.4*	1.5	1.0
NC(=O)CC(NC(=O)Cc1ccc(Br)cc1)c1ccc(NCc2ccc(F)c(F)c2)c([N+](=O)[O-])c1 (configuration not stated)	0.1	/	52.0*	/	-3.5
CCC(=O)NC(=S)Nc1ccc2oc(-c3ccc(OC)cc3)nc2c1	-0.3	0.2	40.5*	2.8	1.6
COc1cc(/C=N\NC(=O)c2ccc(-c3ccccc3)cc2)ccc1OCC(N)=O	-1.4	0.1	66.4*	-107.6	6.4
Cc1noc(C)c1NC(=O)Nc1ccc2c(c1)C(=O)N([C@H](C)CO)C[C@@H](C)[C@H](CN(C)C(=O)c1ccccc1)OCCCC[C@H](C)O2	0.1	-0.1	/	49.9	/
